# Measured values collected from several papers.
# Each line is one published result; the experiments were not run side by side.
# Effect on: metabolic stability
# Host: mouse
SMILES,system,conditions,half-life [min]
NC1=NN(c2ccc(Oc3ccccc3)c(S(=O)(=O)O)c2)C(=O)C1,liver microsomes,1 µM,51.2
O=c1c2ccc(Oc3ccc(OC(F)(F)F)cc3)cc2[nH]c2ccc(Cl)c(F)c12,liver microsomes,"1 µM, pH 7.4",> 60
NS(=O)(=O)c1nnc(NC(=O)C2CCCC3(CCCCC3)C2)s1 (stereo not drawn),liver microsomes,,58.8
CN(C)CC(=O)OCc1cc2[nH]c(=S)n(Cc3cccnc3)c(=O)c2cc1Cl,liver microsomes,"1 µM, pH 7.4",< 5
Cc1c(C)n(Cc2cccc(OC(C)(C)C(=O)O)c2)c2ccc(C(=O)N[C@@H](C)c3ccc(C(C)(C)C)cc3)cc12,liver microsomes,,> 60
OCc1ccc(-c2nn(Cc3ccccc3)c3ccccc23)o1,hepatocytes,,1.89
C[C@@H]1CNC[C@H](C)[C@@]1(O)c1ccc(-c2ccnc3[nH]cc(F)c23)cc1,liver microsomes,,49
O=c1c2ccc(Oc3cccc(OC(F)(F)F)c3)cc2[nH]c2cc(Cl)cc(F)c12,liver microsomes,"1 µM, pH 7.4",57
O=c1c2cc(Cl)c(CO)cc2[nH]c(=S)n1Cc1cccnc1,liver microsomes,"1 µM, pH 7.4",29.5
Cc1cc(-c2ccnc3[nH]cc(F)c23)cc(F)c1[C@@]1(O)[C@H](C)CN(C(C)C)C[C@@H]1C,liver microsomes,,1.5
C=CCn1c(=O)c2cnc(Nc3ccc(N4CCN(C)CC4)cc3)nc2n1-c1ccc2c(n1)[C@@](O)(CC)CC2,liver microsomes,,77
CCN(CC)CCNC(=O)c1c(C)[nH]c(/C=C2\C(=O)Nc3ccc(F)cc32)c1C,liver microsomes,,17
Nc1nnc(-c2ccccc2O)cc1N1CCN(Cc2ccc(N3CCC(CN4CCN(c5ccc6c(c5)C(=O)N(C5CCC(=O)NC5=O)C6=O)CC4)CC3)c(F)c2)CC1 (stereo not drawn),liver microsomes,1 mM,59
O=c1c2c(F)cc(Cl)cc2[nH]c2cccc(Oc3ccc(OC(F)(F)F)cc3)c12,liver microsomes,"1 µM, pH 7.4",> 60
C[C@@H]1CNC[C@H](C)[C@@]1(O)c1ccc(-c2ccnc3[nH]cc(F)c23)cc1Cl,liver microsomes,,9.1
CC(C)(C)OC(=O)N1CCC(Oc2ccc3c(=O)c4c(F)cc(Cl)cc4[nH]c3c2)C1 (stereo not drawn),liver microsomes,"1 µM, pH 7.4",> 60
CC(C)C(=O)OCc1cc2[nH]c(=S)n(Cc3cccnc3)c(=O)c2cc1Cl,liver microsomes,"1 µM, pH 7.4",< 5
CC(=O)N1C[C@@H](C)[C@](O)(c2c(C)cc(-c3ccnc4[nH]cc(F)c34)cc2F)[C@@H](C)C1,liver microsomes,,3.5
O=c1c2c([nH]c3cc(Oc4ccc(OC(F)(F)F)cc4)c(F)cc13)CCCC2,liver microsomes,"1 µM, pH 7.4",13.2
Cc1[nH]c(C)c(S(=O)(=O)Nc2ccc(C(F)(F)F)c(Cl)c2)c1C(=O)N(C)C,liver microsomes,,3.9
CC(C)c1cc(C(=O)NCCN)c2cnn(C(C)C)c2n1,liver microsomes,,> 145
CCN(CC)CCCOc1ccc2c(=O)c3c([nH]c2c1)CCCC3,liver microsomes,"1 µM, pH 7.4",> 60
NC(=NCCC[C@@H](C(=O)NCc1ccccc1)n1cc(-c2ccc(-c3ccccc3)cc2)nn1)c1ccc([N+](=O)[O-])o1,liver microsomes,,120
Cc1cc(-c2ccnc3[nH]cc(F)c23)cc(F)c1[C@@]1(O)[C@H](C)CN(C)C[C@@H]1C,liver microsomes,,1.7
O=c1c2cccc(Oc3ccc(OC(F)(F)F)cc3)c2[nH]c2cc(Cl)cc(F)c12,liver microsomes,"1 µM, pH 7.4",> 60
Cc1[nH]c(C)c(S(=O)(=O)Nc2ccc(C(F)(F)F)c(Cl)c2)c1C(=O)N1CCC(F)(F)C1,liver microsomes,,11.7
Cc1cc(-c2ccnc3[nH]cc(F)c23)cc(F)c1[C@@]1(O)[C@H](C)CN(C2CCS(=O)(=O)CC2)C[C@@H]1C,liver microsomes,,45.9
COc1ccc(Oc2ccc3c(=O)c4c(F)cc(Cl)cc4[nH]c3c2)cc1,liver microsomes,"1 µM, pH 7.4",> 60
NS(=O)(=O)c1nnc(NC(=O)CCC2CC3CCC2C3)s1 (stereo not drawn),liver microsomes,,46
COCC(=O)OCc1cc2[nH]c(=S)n(Cc3cccnc3)c(=O)c2cc1Cl,liver microsomes,"1 µM, pH 7.4",< 5
